The record followed here is ChEMBL document CHEMBL1150054, “Studies on the synthesis of sesquiterpene lactones, 14. Syntheses of (-)-arbusclin D and (+)-4-EPI-arbusclin D: the stereochemical assignment of arbusclin D” (1992).

The test system of assay [1] is Brassica juncea. The assay is described as follows: Growth regulatory activity in Brassica juncea assessed as complete inhibition of stem growth at 1000 ppm after 10 days. It is filed as functional, organism-based.
Assay [2] deals with Brassica juncea. The experiment in a line: Growth regulatory activity in Brassica juncea assessed as complete inhibition of stem growth at 500 ppm after 10 days. It is filed as functional, organism-based.
The test system of assay [3] is Brassica juncea. The experiment in a line: Growth regulatory activity in Brassica juncea assessed as inhibition of stem growth at 250 ppm after 10 days. Type of assay: functional, organism-based.
For assay [4], the system named is Brassica juncea. The experiment in a line: Growth regulatory activity in Brassica juncea assessed as complete inhibition of root growth at 1000 ppm after 10 days. It is filed as functional, organism-based.
Assay [5] relates to Brassica juncea. The experiment in a line: Growth regulatory activity in Brassica juncea assessed as complete inhibition of root growth at 500 ppm after 10 days. It is filed as functional, organism-based.
Assay [6] relates to Brassica juncea. The assay is described as follows: Growth regulatory activity in Brassica juncea assessed as complete inhibition of root growth at 250 ppm after 10 days. Type of assay: functional, organism-based.
Assay [7] concerns Cucumis sativus. The assay is described as follows: Growth regulatory activity in Cucumis sativus assessed as complete inhibition of stem growth at 1000 ppm after 10 days. Type of assay: functional, organism-based.
For assay [8], the system named is Cucumis sativus. The experiment in a line: Growth regulatory activity in Cucumis sativus assessed as complete inhibition of stem growth at 500 ppm after 10 days. It is filed as functional, organism-based.
The subject of assay [9] is Cucumis sativus. The experiment in a line: Growth regulatory activity in Cucumis sativus assessed as inhibition of stem growth at 100 ppm after 10 days. It is filed as functional, organism-based.
Assay [10] has as its system Cucumis sativus. The assay is described as follows: Growth regulatory activity in Cucumis sativus assessed as complete inhibition of root growth at 500 ppm after 10 days. Type of assay: functional, organism-based.
The subject of assay [11] is Cucumis sativus. The experiment in a line: Growth regulatory activity in Cucumis sativus assessed as inhibition of root growth at 100 ppm after 10 days. Type of assay: functional, organism-based.
Assay [12] concerns P388. The assay is described as follows: Growth inhibition of mouse P388 cells at 10 ug/mL after 48 hrs relative to control. Type of assay: functional. The following applies: P388, 48 h, read-out: GI. The method in brief:
(§1)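 P-388 murine lymphocytic leukemia cells incubated with compound 48 h at 37° under humidified 5% CO2; cells counted by Coulter counter. Inhibitory ratio (%) = (1 − (T − C0)/(C − C0)) × 100, where T is the count with compound, C the count without compound and C0 the count at culture start.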

For assay [13], the system named is P388. The assay is described as follows: Growth inhibition of mouse P388 cells at 1 ug/mL after 48 hrs relative to control. Type of assay: functional. The settings on record: P388, 48 h, read-out: GI. The method in brief:
as §1

For assay [14], the system named is P388. The experiment in a line: Growth inhibition of mouse P388 cells at 0.1 ug/mL after 48 hrs relative to control. It is filed as functional. The settings on record: P388, 48 h, read-out: GI. The gist of the method:
as §1

The test system of assay [15] is Echinochloa frumentacea. The assay is described as follows: Growth regulatory activity in Echinochloa frumentacea assessed as complete inhibition of root growth at 500 ppm after 10 days. Type of assay: functional, organism-based.
Assay [16] deals with Echinochloa frumentacea. The assay is described as follows: Growth regulatory activity in Echinochloa frumentacea assessed as complete inhibition of root growth at 1000 ppm after 10 days. Type of assay: functional, organism-based.
Assay [17] concerns Echinochloa frumentacea. The experiment in a line: Growth regulatory activity in Echinochloa frumentacea assessed as complete inhibition of stem growth at 500 ppm after 10 days. Type of assay: functional, organism-based.
The subject of assay [18] is Echinochloa frumentacea. The experiment in a line: Growth regulatory activity in Echinochloa frumentacea assessed as complete inhibition of stem growth at 1000 ppm after 10 days. Type of assay: functional, organism-based.
Assay [19] relates to Cucumis sativus. The assay is described as follows: Growth regulatory activity in Cucumis sativus assessed as inhibition of root growth at 250 ppm after 10 days. Type of assay: functional, organism-based.
Assay [20] has as its system Cucumis sativus. The assay is described as follows: Growth regulatory activity in Cucumis sativus assessed as inhibition of root growth at 500 ppm after 10 days. It is filed as functional, organism-based.
In assay [21] the test system is Cucumis sativus. The assay is described as follows: Growth regulatory activity in Cucumis sativus assessed as complete inhibition of root growth at 1000 ppm after 10 days. It is filed as functional, organism-based.
The test system of assay [22] is Cucumis sativus. The experiment in a line: Growth regulatory activity in Cucumis sativus assessed as inhibition of stem growth at 250 ppm after 10 days. It is filed as functional, organism-based.
Assay [23] deals with Echinochloa frumentacea. The experiment in a line: Growth regulatory activity in Echinochloa frumentacea assessed as inhibition of stem growth at 500 ppm after 10 days. It is filed as functional, organism-based.
Assay [24] relates to Brassica juncea. The experiment in a line: Growth regulatory activity in Brassica juncea assessed as inhibition of stem growth at 500 ppm after 10 days. Type of assay: functional, organism-based.
For assay [25], the system named is Cucumis sativus. The experiment in a line: Growth regulatory activity in Cucumis sativus assessed as complete inhibition of stem growth at 250 ppm after 10 days. It is filed as functional, organism-based.
The test system of assay [26] is Cucumis sativus. The assay is described as follows: Growth regulatory activity in Cucumis sativus assessed as complete inhibition of root growth at 250 ppm after 10 days. Type of assay: functional, organism-based.
The test system of assay [27] is Echinochloa frumentacea. The assay is described as follows: Growth regulatory activity in Echinochloa frumentacea assessed as inhibition of stem growth at 250 ppm after 10 days. Type of assay: functional, organism-based.
Assay [28] relates to Cucumis sativus. The experiment in a line: Growth regulatory activity in Cucumis sativus assessed as complete inhibition of root growth at 100 ppm after 10 days. Type of assay: functional, organism-based.
For assay [29], the system named is Echinochloa frumentacea. The experiment in a line: Growth regulatory activity in Echinochloa frumentacea assessed as complete inhibition of root growth at 250 ppm after 10 days. It is filed as functional, organism-based.
Assay [30] concerns Brassica juncea. The experiment in a line: Growth regulatory activity in Brassica juncea assessed as inhibition of root growth at 250 ppm after 10 days. It is filed as functional, organism-based.
Assay [31] deals with Echinochloa frumentacea. The experiment in a line: Growth regulatory activity in Echinochloa frumentacea assessed as inhibition of root growth at 500 ppm after 10 days. Type of assay: functional, organism-based.
The subject of assay [32] is Brassica juncea. The experiment in a line: Growth regulatory activity in Brassica juncea assessed as inhibition of root growth at 500 ppm after 10 days. Type of assay: functional, organism-based.
Assay [33] relates to P388. The experiment in a line: Growth inhibition of mouse P388 cells at 0.01 ug/mL after 48 hrs relative to control. It is filed as functional. The settings on record: P388, 48 h, read-out: GI. The method in brief:
as §1

Assay [34] deals with Echinochloa frumentacea. The experiment in a line: Growth regulatory activity in Echinochloa frumentacea assessed as inhibition of root growth at 1000 ppm after 10 days. It is filed as functional, organism-based.
Assay [35] concerns Echinochloa frumentacea. The assay is described as follows: Growth regulatory activity in Echinochloa frumentacea assessed as inhibition of stem growth at 1000 ppm after 10 days. It is filed as functional, organism-based.
Assay [36] has as its system Brassica juncea. The experiment in a line: Growth regulatory activity in Brassica juncea assessed as inhibition of root growth at 1000 ppm after 10 days. It is filed as functional, organism-based.

SMILES strings stand for the structures. Active and inactive are the calls of the source. The calls are words filed in the database; no cut-off is given here.

Turning to `C=C1C(=O)O[C@@H]2[C@@H]3[C@](C)(CCC[C@@]3(C)O)CC[C@@H]12` [ARBUSCULIN A], the result in assay [1], in assay [2], in assay [3], in assay [4], in [5] and in assay [6] was Active. Further, the result in assay [7], in assay [8], in assay [9], in assay [10], in [11] and in [15] was Active. The result in assay [16], in [17], in [18], in assay [19], in [20] and in [21] was Active. Also, the result in assay [22] was Active. Further, the inhibition of growth at 10 µg/mL in assay [12] turned out to be 101%. Further, the inhibition of growth at 1 µg/mL in assay [13] is 45%. Moreover, the inhibition of growth at 0.1 µg/mL in [14] turned out to be 2%.

`C[C@@H]1C(=O)O[C@H]2C1CC[C@@]1(C)CCC[C@@](C)(O)[C@H]21` (stereo not given in full): the outcome in assay [1], in [4], in assay [5], in [7], in assay [8] and in assay [10] was Active. For the same compound, the outcome in [23], in [24], in assay [25], in assay [26], in assay [15] and in [16] was Active. Besides, the result in assay [18] and in [21] was Active.

In the case of `CC(=O)OCC1=C2CC[C@@]3(C)CCC[C@@](C)(O)[C@@H]3[C@H]2OC1=O`, the outcome in assay [27], in assay [1] and in [4] was Active.

Consider `C[C@]12CCC[C@@](C)(O)[C@@H]1[C@H]1OC(=O)C(CCl)=C1CC2`, for which the outcome in [1], in [3], in assay [4], in [5], in assay [7] and in [8] was Active. The outcome in assay [10], in assay [23], in [24], in assay [26], in assay [28] and in assay [29] was Active. The result in assay [15], in assay [16], in assay [18], in assay [21], in assay [22] and in [30] was Active. The inhibition of growth at 10 µg/mL in [12] amounted to 103%. Also, the inhibition of growth at 1 µg/mL in assay [13] is 65%. The inhibition of growth at 0.1 µg/mL in assay [14] worked out at 26%.

Take `C[C@]12CCC[C@@](C)(O)[C@@H]1[C@H]1OC(=O)C(CBr)=C1CC2`: the result in [31], in assay [1], in [4], in assay [7], in [16] and in assay [18] was Active. Further, the result in assay [20] and in assay [32] was Active. Besides, the inhibition of growth at 10 µg/mL in assay [12] came out at 102%. Also, in assay [13], the inhibition of growth at 1 µg/mL is 44%. Moreover, the inhibition of growth at 0.1 µg/mL in assay [14] was 3%.

Consider `COc1cccc2c1C(=O)c1c(O)c3c(c(O)c1C2=O)C[C@@](O)(C(=O)CO)C[C@@H]3O[C@H]1C[C@H](N)[C@H](O)[C@H](C)O1` [DOXORUBICIN], for which, in [13], the inhibition of growth at 1 µg/mL turned out to be 105%. The inhibition of growth at 0.1 µg/mL in assay [14] worked out at 99%. Also, the inhibition of growth at 0.01 µg/mL in assay [33] worked out at 38%.

`C[C@]12CCC[C@@](C)(O)[C@@H]1[C@H]1OC(=O)C(CO)=C1CC2`: the outcome in assay [34], in [35], in assay [19], in assay [20], in assay [21] and in [36] was Active.
